Source: ChEMBL document CHEMBL3804820, “2-hydroxyisoquinoline-1,3(2H,4H)-diones (HIDs) as human immunodeficiency virus type 1 integrase inhibitors: Influence of the alkylcarboxamide substitution of position 4” (Eur J Med Chem, 2016)
In brackets after ≈: the same amount, converted by molar mass. Activity calls are given as the source filed them. No cut-off for these calls is given here.

Key:
[1] = Cytotoxicity against human HepG2 cells assessed as reduction in cell number at 1 uM after 72 hrs by fluorescent image analysis relative to untreated control; assay type: cell-based; conditions: read-out: INH
How it was run: (§1)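 Contract in vitro cytotoxicity panel covering cell number, intracellular free calcium, nuclear size, membrane permeability and mitochondrial membrane potential. Compounds tested at 1.0, 30.0 and 100.0 µM; values are percentage change versus untreated control, and IC50 where derived.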

[2] = Cytotoxicity against human HepG2 cells assessed as reduction in nuclear size at 100 uM after 72 hrs by fluorescent image analysis relative to untreated control; assay type: cell-based; conditions: read-out: INH; how it was run: as §1
[3] = biological target: Human immunodeficiency virus type 1 integrase (Human immunodeficiency virus 1, UniProt Q7ZJM1); assay: Inhibition of HIV1 integrase strand transfer activity using 5'[digoxigenin]-GACCCTTTTAGTCAGTGTGGAAAATCTCTAGCA-3' as substrate incubated for 1 hr by ELISA
How it was run: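 ELISA with a 3'-biotin oligo and a 5'-digoxigenin partner oligo. Overall assay uses the full complementary oligo; strand transfer uses a precleaved oligo lacking the 3'-GT. Integrase at 160 nM final, annealed oligos 7 nM, in 10 mM MgCl2, 5 mM DTT, 20 mM HEPES pH 7.5, 0.5% PEG, 15% DMSO. Run 1 h at 37 °C, products denatured with NaOH, detected on avidin plates.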

HepG2 [4] = assay: Cytotoxicity against human HepG2 cells assessed as increase in membrane permeability at 1 uM after 72 hrs by fluorescent image analysis relative to untreated control; assay type: cell-based; conditions: hepg2, 72 h
[5] = Cytotoxicity against human HepG2 cells assessed as reduction in nuclear size at 30 uM after 72 hrs by fluorescent image analysis relative to untreated control; assay type: cell-based; conditions: read-out: INH; how it was run: as §1
hERG (KCNH2) [6] = biological target: T1, hERG (KCNH2) (Homo sapiens, UniProt Q12809); assay: in vitro; conditions: CHO-K1 cells expressing human ERG
CYP2C9 = CYP2C9 (Homo sapiens, UniProt P11712); assay: Inhibition of human recombinant CYP2C9 using MFC as substrate at 10 uM incubated for 40 mins by fluorimetry relative to control; assay type: ADME; conditions: recombinant CYP2C9, probe MFC
How it was run: (§2)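 Recombinant CYP isoforms, each with its fluorogenic substrate: CYP1A2 and CYP2C19 with CEC, CYP2C9 and CYP2D6 with MFC, CYP3A4 with BFC. Read as percentage inhibition of control, standard contract assays.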

HepG2 [7] = assay: Cytotoxicity against human HepG2 cells assessed as increase in intracellular free calcium level at 1 uM after 72 hrs by fluorescent image analysis relative to untreated control; assay type: cell-based; conditions: hepg2, 72 h; how it was run: as §1
HepG2 [8] = assay: Cytotoxicity against human HepG2 cells assessed as increase in membrane permeability at 30 uM after 72 hrs by fluorescent image analysis relative to untreated control; assay type: cell-based; conditions: hepg2, 72 h
[9] = Aqueous solubility in PBS at pH 7.4; assay type: physicochemical
How it was run: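 Aqueous solubility measured in PBS, pH 7.4, in a standard contract assay.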

HepG2 [10] = assay: Cytotoxicity against human HepG2 cells assessed as increase in intracellular free calcium level at 30 uM after 72 hrs by fluorescent image analysis relative to untreated control; assay type: cell-based; conditions: hepg2, 72 h; how it was run: as §1
[11] = Therapeutic index, ratio of CC50 for human MT4 cells to EC50 for HIV1 3B infected in human MT4 cells; assay type: cell-based; conditions: read-out: Ratio CC50/EC50
How it was run: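 Ratio of CC50 to EC50. Both were determined in parallel by MTT in MT-4 cells, with the EC50 measured against HIV-1 IIIB cytopathic effect.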

[12] = Cytotoxicity against human HepG2 cells assessed as reduction in nuclear size at 1 uM after 72 hrs by fluorescent image analysis relative to untreated control; assay type: cell-based; conditions: read-out: INH; how it was run: as §1
[13] = test system: Human immunodeficiency virus 1; assay: Antiviral activity against HIV1 3B infected in human MT4 cells at 50 to 100 times antiviral EC50 added 1 to 25 hrs post infection assessed as time required for loss of inhibition of viral replication measured at 30 hrs post infection by p24 ELISA method; assay type: functional
HepG2 [14] = assay: Cytotoxicity against human HepG2 cells assessed as increase in intracellular free calcium level at 100 uM after 72 hrs by fluorescent image analysis relative to untreated control; assay type: cell-based; conditions: hepg2, 72 h; how it was run: as §1
[15] = Cytotoxicity against human HepG2 cells assessed as reduction in cell number at 100 uM after 72 hrs by fluorescent image analysis relative to untreated control; assay type: cell-based; conditions: read-out: INH; how it was run: as §1
[16] = Cytotoxicity against human HepG2 cells assessed as reduction in cell number at 30 uM after 72 hrs by fluorescent image analysis relative to untreated control; assay type: cell-based; conditions: read-out: INH; how it was run: as §1
[17] = Plasma protein binding in human assessed as drug recovery at 10 uM incubated for 4 hrs by equilibrium dialysis method; assay type: ADME, cell-free; conditions: read-out: Drug recovery
How it was run: (§3)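 Human plasma protein binding, given as percent bound and percent recovery, in a standard contract assay.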

[18] = Plasma protein binding in human at 10 uM incubated for 4 hrs by equilibrium dialysis method; assay type: ADME, cell-free; conditions: read-out: PPB; how it was run: as §3
[19] = test system: Human immunodeficiency virus 1; assay: Selectivity ratio of EC50 for raltegravir resistant HIV1 harboring integrase G140S/Q148H double mutant infected in human MT4 cells to EC50 for wild type HIV1 3B infected in human MT4 cells; assay type: functional
How it was run: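 MT-4 cells were infected with 100–300 CCID₅₀ of virus stock (titrated in MT-4 cells) in the presence of 5-fold serial drug dilutions. EC₅₀ is the concentration giving 50% protection against virus-induced cytopathic effect, read by MTT reduction (MT-4/MTT assay). The value is the fold-change in EC₅₀ for each mutant strain relative to the wild-type HIV-1 strain.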

hERG (KCNH2) [20] = biological target: T1, hERG (KCNH2); assay: in vitro; conditions: CHO-K1 cells expressing human ERG; remark: listed apart in the source
hERG (KCNH2) [21] = biological target: T1, hERG (KCNH2); assay: in vitro; conditions: CHO-K1 cells expressing human ERG; remark: listed apart in the source
CYP2D6 = CYP2D6 (Homo sapiens, UniProt P10635); assay: Inhibition of human recombinant CYP2D6 using MFC as substrate at 10 uM incubated for 40 mins by fluorimetry relative to control; assay type: ADME; conditions: recombinant CYP2D6, probe MFC; how it was run: as §2
[22] = Partition coefficient , log D of the compound in n-octanol/PBS at pH 7.4; assay type: physicochemical
How it was run: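 Log D measured by n-octanol/PBS partition at pH 7.4, in a standard contract assay.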

T1 sequence (Q12809 whole entry): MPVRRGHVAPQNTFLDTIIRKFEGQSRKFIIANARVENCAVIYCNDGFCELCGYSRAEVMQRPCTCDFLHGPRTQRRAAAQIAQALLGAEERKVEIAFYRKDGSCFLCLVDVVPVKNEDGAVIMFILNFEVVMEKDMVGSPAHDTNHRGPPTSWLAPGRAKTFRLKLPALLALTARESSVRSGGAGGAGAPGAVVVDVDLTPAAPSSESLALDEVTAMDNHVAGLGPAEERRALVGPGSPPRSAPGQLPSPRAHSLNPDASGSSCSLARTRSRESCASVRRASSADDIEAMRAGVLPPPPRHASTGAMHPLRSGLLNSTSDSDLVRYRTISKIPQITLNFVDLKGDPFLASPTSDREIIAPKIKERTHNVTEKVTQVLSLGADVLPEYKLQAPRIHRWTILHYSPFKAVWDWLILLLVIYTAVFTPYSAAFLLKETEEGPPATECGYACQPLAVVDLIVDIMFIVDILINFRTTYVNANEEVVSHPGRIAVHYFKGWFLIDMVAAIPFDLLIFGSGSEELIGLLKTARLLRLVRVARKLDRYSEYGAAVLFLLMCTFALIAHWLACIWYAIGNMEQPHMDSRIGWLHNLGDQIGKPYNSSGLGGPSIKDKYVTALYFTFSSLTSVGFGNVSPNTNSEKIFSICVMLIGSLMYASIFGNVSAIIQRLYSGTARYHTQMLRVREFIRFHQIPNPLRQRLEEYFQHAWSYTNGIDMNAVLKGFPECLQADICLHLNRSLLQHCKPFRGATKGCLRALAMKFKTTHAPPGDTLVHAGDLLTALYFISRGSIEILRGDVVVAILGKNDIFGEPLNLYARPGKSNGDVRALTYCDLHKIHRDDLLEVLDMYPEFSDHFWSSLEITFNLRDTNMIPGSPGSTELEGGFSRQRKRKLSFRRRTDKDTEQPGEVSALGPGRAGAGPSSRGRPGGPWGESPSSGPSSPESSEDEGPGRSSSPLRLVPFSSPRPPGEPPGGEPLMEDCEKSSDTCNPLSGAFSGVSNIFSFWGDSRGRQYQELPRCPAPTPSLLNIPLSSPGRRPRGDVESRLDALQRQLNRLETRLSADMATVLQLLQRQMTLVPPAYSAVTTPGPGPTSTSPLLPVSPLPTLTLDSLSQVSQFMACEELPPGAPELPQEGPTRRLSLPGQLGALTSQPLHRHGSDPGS
Sequence of CYP2C9 (P11712 whole entry, canonical isoform): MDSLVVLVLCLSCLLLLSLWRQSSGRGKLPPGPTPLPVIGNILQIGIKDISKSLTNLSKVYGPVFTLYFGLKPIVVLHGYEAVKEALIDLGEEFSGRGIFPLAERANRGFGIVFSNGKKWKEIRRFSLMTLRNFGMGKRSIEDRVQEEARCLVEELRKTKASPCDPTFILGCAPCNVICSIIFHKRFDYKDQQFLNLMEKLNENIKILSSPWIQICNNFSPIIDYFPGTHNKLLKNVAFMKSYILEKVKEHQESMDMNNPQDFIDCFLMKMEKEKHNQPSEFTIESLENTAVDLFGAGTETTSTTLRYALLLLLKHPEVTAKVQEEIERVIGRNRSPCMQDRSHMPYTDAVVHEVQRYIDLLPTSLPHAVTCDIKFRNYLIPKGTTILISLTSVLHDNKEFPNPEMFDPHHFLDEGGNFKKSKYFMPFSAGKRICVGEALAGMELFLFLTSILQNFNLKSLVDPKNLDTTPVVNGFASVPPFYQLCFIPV
Sequence of Human immunodeficiency virus type 1 integrase (Q7ZJM1 whole entry): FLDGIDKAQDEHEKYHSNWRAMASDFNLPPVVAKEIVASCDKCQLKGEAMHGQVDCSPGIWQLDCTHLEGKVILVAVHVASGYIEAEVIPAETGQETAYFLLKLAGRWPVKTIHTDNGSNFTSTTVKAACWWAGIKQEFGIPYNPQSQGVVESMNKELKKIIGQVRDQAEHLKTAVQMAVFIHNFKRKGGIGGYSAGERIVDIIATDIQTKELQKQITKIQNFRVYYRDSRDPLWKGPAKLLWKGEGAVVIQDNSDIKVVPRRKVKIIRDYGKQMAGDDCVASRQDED
Sequence of CYP2D6 (P10635 whole entry): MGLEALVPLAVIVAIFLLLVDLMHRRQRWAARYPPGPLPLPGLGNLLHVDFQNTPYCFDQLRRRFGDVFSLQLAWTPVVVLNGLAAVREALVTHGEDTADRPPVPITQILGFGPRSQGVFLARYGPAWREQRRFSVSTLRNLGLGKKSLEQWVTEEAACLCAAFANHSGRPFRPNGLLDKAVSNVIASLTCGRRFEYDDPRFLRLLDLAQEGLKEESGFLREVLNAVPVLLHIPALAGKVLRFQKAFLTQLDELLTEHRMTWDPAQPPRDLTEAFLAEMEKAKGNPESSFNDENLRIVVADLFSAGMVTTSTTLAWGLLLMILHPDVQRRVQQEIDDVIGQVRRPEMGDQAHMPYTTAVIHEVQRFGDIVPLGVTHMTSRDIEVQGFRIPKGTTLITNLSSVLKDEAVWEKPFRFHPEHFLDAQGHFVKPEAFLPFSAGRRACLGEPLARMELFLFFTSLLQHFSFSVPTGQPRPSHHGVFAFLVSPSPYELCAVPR

What does the source list for `CCCCCCNC(=O)C1C(=O)N(O)C(=O)c2ccccc21` (centres undefined)?
cytotoxicity at 72 h, 1 µM [1]: -10%; cytotoxicity at 72 h, 100 µM [2]: 26.8%; IC50 [3]: 195 nM; Activity (HepG2 [4]): 0.1%; cytotoxicity at 72 h, 30 µM [5]: 12.1%; inhibition at 5 min, 1 µM (hERG (KCNH2) [6]): 12.2%; inhibition at 40 min, 10 µM (CYP2C9): 25.3%; Activity (HepG2 [7]): -1.5%; Activity (HepG2 [8]): 7%; solubility [9]: 160 µM (≈ 48.8 µg/mL); Activity (HepG2 [10]): 5.8%; selectivity ratio [11]: 21.2; cytotoxicity at 72 h, 1 µM [12]: -7%; Activity [13]: Active; Activity (HepG2 [14]): 32.3%; cytotoxicity at 72 h, 100 µM [15]: 25.3%; cytotoxicity at 72 h, 30 µM [16]: 4.9%; recovery at 4 h, 10 µM [17]: 93.2%; fraction unbound at 4 h, 10 µM [18]: 0.001; Ratio EC50 [19]: 1; inhibition at 5 min, 0.1 µM (hERG (KCNH2) [20]): 5.8%; inhibition at 5 min, 10 µM (hERG (KCNH2) [21]): 19.4%; inhibition at 40 min, 10 µM (CYP2D6): 24.6%; logD [22]: 1.26
